Where “and” joins values, the source holds several entries; their conditions need not be identical. Equal values may be shown once.
Tested on: HEK-293T
Assay: Multiplex assay against HEK293T
Assay type: toxicity, cell-based
Conditions: human
How it was run: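 Tubulin, mitochondrial-mass and membrane-permeability phenotypes are per cents of healthy-nucleus cells. Cells were gated by CellPathfinder machine learning into Hoechst high-intensity objects or normal cells, normal cells into healthy, pyknosed or fragmented nuclei, and pyknosed cells into mitotic or apoptotic. Before that, live cells stained at seeding with Hoechst33342, BioTracker Green Microtubule Cytoskeleton Dye, MitoTracker Red and Annexin V Alexa Fluor 680 were imaged on a CQ1 microscope at 37°C and 5% CO2 after compound addition.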

[1] = 12 h, 1 µM, compound concentration 1 uM
[2] = 12 h, 10 µM, compound concentration 10 uM
[3] = 24 h, 1 µM, compound concentration 1 uM
[4] = 24 h, 10 µM, compound concentration 10 uM
[5] = 48 h, 1 µM, compound concentration 1 uM
[6] = 48 h, 10 µM, compound concentration 10 uM

Cc1ccc(OCC(O)C(C)NC(C)C)c2c1CCC2.Cl (stereo unspecified)
Population Apoptotic (%) [1]: 34% and 45%
Population Fragmented Nuclei (%) [1]: 6% and 5%
Population Healthy Nuclei (%) [1]: 81% and 84%
Population Hoechst High Intensity Objects (%) [1]: 5%
Population Membrane Permeable-Phenotype (%) [1]: 0%
Population Mitochondria Different-Phenotype (%) [1]: 54% and 65%
Population Mitotic Cells (%) [1]: 65% and 54%
Population Normal (%) [1]: 94%
Population Pyknosed Nuclei (%) [1]: 12% and 10%
Population Tubulin-Different-Phenotype (%) [1]: 40% and 22%
Total Cell Count [1]: 409 and 360
Population Apoptotic (%) [2]: 43%
Population Fragmented Nuclei (%) [2]: 7% and 9%
Population Healthy Nuclei (%) [2]: 67% and 76%
Population Membrane Permeable-Phenotype (%) [2]: 0%
Population Mitochondria Different-Phenotype (%) [2]: 66% and 79%
Population Mitotic Cells (%) [2]: 56%
Population Normal (%) [2]: 96% and 81%
Population Pyknosed Nuclei (%) [2]: 25% and 14%
Population Tubulin-Different-Phenotype (%) [2]: 61% and 59%
Total Cell Count [2]: 247 and 323
Population Apoptotic (%) [3]: 35% and 28%
Population Fragmented Nuclei (%) [3]: 6% and 7%
Population Healthy Nuclei (%) [3]: 80% and 83%
Population Hoechst High Intensity Objects (%) [3]: 3% and 4%
Population Membrane Permeable-Phenotype (%) [3]: 0%
Population Mitochondria Different-Phenotype (%) [3]: 38% and 45%
Population Mitotic Cells (%) [3]: 64% and 71%
Population Normal (%) [3]: 96% and 95%
Population Pyknosed Nuclei (%) [3]: 12% and 9%
Population Tubulin-Different-Phenotype (%) [3]: 25% and 17%
Total Cell Count [3]: 548 and 444
Population Apoptotic (%) [4]: 46% and 50%
Population Fragmented Nuclei (%) [4]: 11% and 9%
Population Healthy Nuclei (%) [4]: 71% and 78%
Population Hoechst High Intensity Objects (%) [4]: 5% and 11%
Population Membrane Permeable-Phenotype (%) [4]: 1% and 0%
Population Mitochondria Different-Phenotype (%) [4]: 53% and 60%
Population Mitotic Cells (%) [4]: 53% and 50%
Population Normal (%) [4]: 94% and 88%
Population Pyknosed Nuclei (%) [4]: 17% and 11%
Population Tubulin-Different-Phenotype (%) [4]: 47%
Total Cell Count [4]: 334 and 399
Population Apoptotic (%) [5]: 24% and 26%
Population Fragmented Nuclei (%) [5]: 12% and 11%
Population Healthy Nuclei (%) [5]: 79% and 81%
Population Hoechst High Intensity Objects (%) [5]: 3% and 1%
Population Membrane Permeable-Phenotype (%) [5]: 0%
Population Mitochondria Different-Phenotype (%) [5]: 28% and 27%
Population Mitotic Cells (%) [5]: 75% and 73%
Population Normal (%) [5]: 96% and 98%
Population Pyknosed Nuclei (%) [5]: 8% and 7%
Population Tubulin-Different-Phenotype (%) [5]: 14%
Total Cell Count [5]: 804 and 660
Population Apoptotic (%) [6]: 40% and 34%
Population Fragmented Nuclei (%) [6]: 10% and 11%
Population Healthy Nuclei (%) [6]: 74% and 80%
Population Hoechst High Intensity Objects (%) [6]: 5%
Population Membrane Permeable-Phenotype (%) [6]: 0% and 1%
Population Mitochondria Different-Phenotype (%) [6]: 48% and 39%
Population Mitotic Cells (%) [6]: 59% and 66%
Population Normal (%) [6]: 94%
Population Pyknosed Nuclei (%) [6]: 14% and 8%
Population Tubulin-Different-Phenotype (%) [6]: 43% and 41%
Total Cell Count [6]: 435 and 611

Cn1cc(C(=O)OCC2CCN(CCNS(C)(=O)=O)CC2)c2ccccc21
Population Apoptotic (%) [1]: 39% and 56%
Population Fragmented Nuclei (%) [1]: 5% and 9%
Population Healthy Nuclei (%) [1]: 83% and 76%
Population Hoechst High Intensity Objects (%) [1]: 7% and 8%
Population Membrane Permeable-Phenotype (%) [1]: 0%
Population Mitochondria Different-Phenotype (%) [1]: 35% and 62%
Population Mitotic Cells (%) [1]: 60% and 43%
Population Normal (%) [1]: 92% and 91%
Population Pyknosed Nuclei (%) [1]: 10% and 14%
Population Tubulin-Different-Phenotype (%) [1]: 22% and 28%
Total Cell Count [1]: 466 and 248
Population Apoptotic (%) [2]: 47% and 43%
Population Fragmented Nuclei (%) [2]: 10%
Population Healthy Nuclei (%) [2]: 73% and 71%
Population Hoechst High Intensity Objects (%) [2]: 6% and 10%
Population Membrane Permeable-Phenotype (%) [2]: 0%
Population Mitochondria Different-Phenotype (%) [2]: 55% and 73%
Population Mitotic Cells (%) [2]: 52% and 56%
Population Normal (%) [2]: 93% and 89%
Population Pyknosed Nuclei (%) [2]: 15% and 18%
Population Tubulin-Different-Phenotype (%) [2]: 53% and 47%
Total Cell Count [2]: 479 and 393
Population Apoptotic (%) [3]: 29% and 48%
Population Fragmented Nuclei (%) [3]: 6% and 12%
Population Healthy Nuclei (%) [3]: 82% and 76%
Population Hoechst High Intensity Objects (%) [3]: 4% and 5%
Population Membrane Permeable-Phenotype (%) [3]: 1% and 0%
Population Mitochondria Different-Phenotype (%) [3]: 21% and 42%
Population Mitotic Cells (%) [3]: 70% and 51%
Population Normal (%) [3]: 95% and 94%
Population Pyknosed Nuclei (%) [3]: 10%
Population Tubulin-Different-Phenotype (%) [3]: 16% and 17%
Total Cell Count [3]: 650 and 283
Population Apoptotic (%) [4]: 35% and 48%
Population Fragmented Nuclei (%) [4]: 11% and 10%
Population Healthy Nuclei (%) [4]: 74% and 79%
Population Hoechst High Intensity Objects (%) [4]: 5% and 6%
Population Membrane Permeable-Phenotype (%) [4]: 1% and 0%
Population Mitochondria Different-Phenotype (%) [4]: 43% and 56%
Population Mitotic Cells (%) [4]: 64% and 51%
Population Normal (%) [4]: 94% and 93%
Population Pyknosed Nuclei (%) [4]: 13% and 9%
Population Tubulin-Different-Phenotype (%) [4]: 50% and 37%
Total Cell Count [4]: 587 and 491
Population Apoptotic (%) [5]: 25% and 44%
Population Fragmented Nuclei (%) [5]: 12% and 11%
Population Healthy Nuclei (%) [5]: 78% and 82%
Population Hoechst High Intensity Objects (%) [5]: 3% and 4%
Population Membrane Permeable-Phenotype (%) [5]: 1% and 3%
Population Mitochondria Different-Phenotype (%) [5]: 12% and 23%
Population Mitotic Cells (%) [5]: 74% and 55%
Population Normal (%) [5]: 96% and 95%
Population Pyknosed Nuclei (%) [5]: 8% and 6%
Population Tubulin-Different-Phenotype (%) [5]: 10% and 11%
Total Cell Count [5]: 1090 and 490
Population Apoptotic (%) [6]: 38%
Population Fragmented Nuclei (%) [6]: 16% and 13%
Population Healthy Nuclei (%) [6]: 77% and 79%
Population Hoechst High Intensity Objects (%) [6]: 6% and 4%
Population Membrane Permeable-Phenotype (%) [6]: 1% and 0%
Population Mitochondria Different-Phenotype (%) [6]: 31% and 37%
Population Mitotic Cells (%) [6]: 61%
Population Normal (%) [6]: 93% and 95%
Population Pyknosed Nuclei (%) [6]: 6%
Population Tubulin-Different-Phenotype (%) [6]: 28% and 26%
Total Cell Count [6]: 883 and 758

Reference: ChEMBL document CHEMBL5724801, “EUbOPEN Chemogenomics Library - Multiplex” (2024)
